# According to ChEMBL document CHEMBL2150889, “Azetidinyl oxadiazoles as potent mGluR5 positive allosteric modulators” (Bioorg Med Chem Lett, 2012):
# Key:
# [1] = Plasma protein binding in human; format: ADME, cell-free; details: read-out: PPB (converted)
# [2] = Plasma protein binding in rat; format: ADME, cell-free; details: read-out: PPB (converted)
# [3] = Plasma concentration in rat at 10 mg/kg, po after 1 hr; format: ADME, organism-based; design: dose 10 mg/kg, route oral
# Procedure, shortened: (§1)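 Rats got a single 10 mg/kg oral dose (n = 2 animals). Brain and plasma were sampled at 1 h. Concentrations were measured by HPLC-tandem MS and averaged values reported. Brain/plasma ratio is brain level (ng/g) divided by plasma level (ng/mL).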
# [4] = Ratio of drug level in brain to plasma of rat at 10 mg/kg, po after 1 hr; format: ADME, organism-based; design: dose 10 mg/kg, route oral; details: brain and plasma, read-out: BPR; procedure, shortened: as §1
# Liver microsomes [5] = assay: Intrinsic clearance in rat liver microsomes; format: ADME, Microsome
# Procedure, shortened: (§2)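 Intrinsic clearance was determined by the Obach method. Liver blood flow was taken as 1.5 L/min for human and 20 mL/min for rat. Human values are expressed in L/min and rat values in mL/min.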
# [6] = Drug uptake in rat brain at 10 mg/kg, po after 1 hr; format: ADME, organism-based; design: dose 10 mg/kg, route oral; details: read-out: Drug uptake; procedure, shortened: as §1
# [7] = biological target: T1, Metabotropic glutamate receptor 5 (Homo sapiens, UniProt P41594); assay: Binding affinity to human mGluR5 expressed in recombinant HEK293 cells by radiolabeled assay; format: cell-based
# Target sequence in this assay (P41594 21-1212 limits assumed): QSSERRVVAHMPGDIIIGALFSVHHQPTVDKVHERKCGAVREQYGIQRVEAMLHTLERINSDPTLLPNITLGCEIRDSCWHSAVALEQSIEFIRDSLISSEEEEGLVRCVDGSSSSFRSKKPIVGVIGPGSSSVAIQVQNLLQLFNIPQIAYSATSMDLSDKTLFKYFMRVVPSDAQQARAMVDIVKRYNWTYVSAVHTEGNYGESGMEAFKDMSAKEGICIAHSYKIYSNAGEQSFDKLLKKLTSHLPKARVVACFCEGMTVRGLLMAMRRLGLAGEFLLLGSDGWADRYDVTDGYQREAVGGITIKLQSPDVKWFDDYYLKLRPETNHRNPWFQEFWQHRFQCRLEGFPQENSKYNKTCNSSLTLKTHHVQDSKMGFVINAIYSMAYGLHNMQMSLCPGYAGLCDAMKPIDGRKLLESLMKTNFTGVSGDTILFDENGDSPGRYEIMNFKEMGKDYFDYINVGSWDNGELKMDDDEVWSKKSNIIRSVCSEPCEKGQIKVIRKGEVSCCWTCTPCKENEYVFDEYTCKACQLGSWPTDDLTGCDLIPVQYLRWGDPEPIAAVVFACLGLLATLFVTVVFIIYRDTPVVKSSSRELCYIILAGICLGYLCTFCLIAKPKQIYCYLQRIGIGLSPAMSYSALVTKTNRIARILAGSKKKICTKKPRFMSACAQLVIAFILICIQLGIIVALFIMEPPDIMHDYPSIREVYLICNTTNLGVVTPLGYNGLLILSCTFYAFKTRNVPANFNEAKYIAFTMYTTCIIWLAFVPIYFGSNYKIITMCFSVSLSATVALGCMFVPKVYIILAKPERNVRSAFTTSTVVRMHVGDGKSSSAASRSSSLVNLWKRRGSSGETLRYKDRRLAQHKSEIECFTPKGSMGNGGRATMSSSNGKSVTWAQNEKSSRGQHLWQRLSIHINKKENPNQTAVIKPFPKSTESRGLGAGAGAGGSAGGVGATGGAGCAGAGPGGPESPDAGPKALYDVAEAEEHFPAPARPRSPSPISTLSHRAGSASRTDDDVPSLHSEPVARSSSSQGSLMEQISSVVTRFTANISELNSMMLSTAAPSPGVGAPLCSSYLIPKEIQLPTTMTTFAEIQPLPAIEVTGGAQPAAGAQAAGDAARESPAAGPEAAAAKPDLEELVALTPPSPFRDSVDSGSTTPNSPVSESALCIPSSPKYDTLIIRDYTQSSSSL
# [8] = biological target: T1, Metabotropic glutamate receptor 5; assay: Positive allosteric modulation of human mGluR5 expressed in recombinant HEK293 cells by FLIPR assay; format: cell-based; design: Activity: concentration or dose not given beside the values
# Procedure, shortened: (§3)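 HEK293 cells recombinantly expressing human mGluR5 were seeded at 2×10^4 cells/well on poly-D-lysine. They were incubated overnight at 37 °C in glutamate/glutamine-free medium, then loaded for 1 h at 37 °C with calcium 5 dye containing 3 U/ml glutamic pyruvic transaminase and 3 mM sodium pyruvate. Calcium flux was read by FLIPR.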
# Liver microsomes [9] = assay: Intrinsic clearance in human liver microsomes; format: ADME, Microsome; procedure, shortened: as §2
# [10] = biological target: T1, Metabotropic glutamate receptor 5; assay: Negative allosteric modulation of human mGluR5 expressed in recombinant HEK293 cells by FLIPR assay; format: cell-based; details: for inhibition: concentration not given here; procedure, shortened: as §3
# [11] = Solubility of the compound in potassium phosphate buffer after 4 hrs by UPLC analysis; format: physicochemical
# Procedure, shortened: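 DMSO stock of compound (300 μL) was diluted with 2 × 200 μL of 25 mM potassium phosphate buffer. The mixture was shaken on a titer plate shaker for 4 h.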
SMILES,fraction unbound [1],fraction unbound [2],concentration at 1 h [3],Kp at 1 h [4],CLH (Liver microsomes [5]),concentration at 1 h [6],Activity [7],Activity [8],EC50 [8],Emax [8],CLH (Liver microsomes [9]),IC50 [10],solubility at 4 h [11],inhibition [10]
O=C(C1CCC(F)(F)CC1)N1CC(c2nc(-c3cccc(Cl)c3)no2)C1,0.013,0.031,160 ng/mL,1.75,24 mL/min,280 ng/g,3.8 µM,3%,180 nM,75%,0.9 L/min,> 10000 nM,130 µM,
O=C(c1ccc(F)cc1)N1CC(c2nc(-c3cccc(Cl)c3)no2)C1,,,,,,,,,> 10000 nM,-12%,,4000 nM,47 µM,60%
O=C([C@H]1CC2CCC1C2)N1CC(c2nc(-c3cccc(F)c3)no2)C1 (stereo not given in full),0.007,0.008,36 ng/mL,2.33,16 mL/min,84 ng/g,,,72 nM,140%,59 L/min,,54 µM,
O=C(C1CCC1)N1CC(c2nc(-c3cccc(Cl)c3)no2)C1,,,,,,,,,> 10000 nM,-7%,,1500 nM,,75%
Cc1cccc(-c2noc(C3CN(C(=O)C4CCC4)C3)n2)c1,,,,,,,,,> 10000 nM,3%,,1000 nM,,77%
Cc1cccc(-c2noc(C3CN(C(=O)C4CCC(F)(F)CC4)C3)n2)c1,,,,,,,,3%,590 nM,36%,,> 10000 nM,,
O=C(c1ccc(Cl)cc1)N1CC(c2nc(-c3cccc(F)c3)no2)C1,,,,,,,,82%,2500 nM,62%,,> 10000 nM,,
O=C(c1ccccc1F)N1CC[C@H]1c1nc(-c2cccc(F)c2)no1,,,,,,,,,> 10000 nM,57%,,920 nM,,68%
O=C(C1CCC(F)(F)CC1)N1CC(c2nc(-c3cccc(F)c3)no2)C1,,,,,,,,,520 nM,53%,,> 10000 nM,,11%
O=C(N1CCC(F)CC1)N1CC(c2nc(-c3cccc(Cl)c3)no2)C1,,,,,,,,61%,990 nM,41%,,> 10000 nM,,
CC1CN(C(=O)N2CC(c3nc(-c4cccc(Cl)c4)no3)C2)CC(C)O1 (stereo not given),,,,,,,,,> 10000 nM,,,990 nM,,51%
Cc1cccc(-c2noc(C3CN(C(=O)C4CCOCC4)C3)n2)c1,,,,,,,,,> 10000 nM,-2%,,1800 nM,,74%
Cc1cccc(-c2noc(C3CN(C(=O)C4CCCCC4)C3)n2)c1,,,,,,,,20%,950 nM,45%,,> 10000 nM,,
CC1CCCCC1C(=O)N1CC(c2nc(-c3cccc(F)c3)no2)C1 (stereo not given),0.034,0.055,,,13 mL/min,,,48%,540 nM,87%,1.6 L/min,> 10000 nM,180 µM,
O=C(N1CCCC(F)C1)N1CC(c2nc(-c3cccc(Cl)c3)no2)C1 (stereo not given),,,,,,,,81%,200 nM,51%,,> 10000 nM,,
O=C(N1CCCCC1)N1CC(c2nc(-c3cccc(Cl)c3)no2)C1,,,,,,,,87%,370 nM,44%,,> 10000 nM,,
Cc1cccc(-c2noc(C3CN(C(=O)c4ccc(Cl)cc4)C3)n2)c1,,,,,,,,6.3%,7100 nM,33%,,> 10000 nM,,
O=C(C1CCCCC1)N1CC(c2nc(-c3cccc(Cl)c3)no2)C1,,,,,,,,35%,520 nM,43%,,> 10000 nM,,
CC1CCCC(C(=O)N2CC(c3nc(-c4cccc(Cl)c4)no3)C2)C1 (stereo not given),,,,,,,,34%,410 nM,53%,,> 10000 nM,,
O=C(C1CCC(C(F)(F)F)CC1)N1CC(c2nc(-c3cccc(Cl)c3)no2)C1 (stereo not given),,,,,,,,5%,1000 nM,40%,,> 10000 nM,,
